Results as given in the array DNA melting data of Ke et al. (doi:10.1101/2024.01.08.574731).

Tests used:
[1] = folding enthalpy; higher = less favourable; fluorescence melt of hairpins on a sequencing array, two-state fit; conditions: sodium 0.088 M
Procedure, shortened: (§1)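 Cy3 fluorescence of library hairpins on a sequenced MiSeq flow cell, with annealed Cy3 and quencher oligos, was imaged in 50 mM Na-HEPES pH 8.0, 25 mM NaCl in 2.5 °C steps up to 60 °C. Signals were normalised to pre-quench Cy3 and to control variants. Melting temperature and folding enthalpy came from bootstrapped two-state fits, inverse-variance combined over four replicates. Fitted temperatures were raised by 9.35 °C to match UV melts.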

[2] = melting temperature; fluorescence melt of hairpins on a sequencing array, two-state fit, raised by 9.35 °C to match UV melts; conditions: sodium 0.088 M
Procedure, shortened: as §1

Row | Sequence | folding enthalpy [1] | Tm [2]
1 | GATCGTAATAACGATC ((((((....)))))) | -37 kcal/mol | 53.9 °C
2 | GACCCCGAAAGGGGTGTC ((((((....)))..))) | -9.59 kcal/mol | 60.6 °C
3 | GCTGTCGAAAGACGGAGC ((((((....)))..))) | -18.1 kcal/mol | 42.9 °C
4 | GATGCGGGAAACCGCGTC ((.((((....)))).)) | -19.2 kcal/mol | 59.9 °C
5 | GATCAATCATTGATC ((((((...)))))) | -27.1 kcal/mol | 42 °C
6 | GCACGTTCGAAAGAATGC (((..(((....)))))) | -16.9 kcal/mol | 29.6 °C
7 | GGATCCGAAAGGAATCC ((((((....))).))) | -31.7 kcal/mol | 50.8 °C
8 | GCTCACGAAAGTGGAAGC ((((((....)))..))) | -20.9 kcal/mol | 45.4 °C
9 | CAGTTGAAAAACTG (((((....))))) | -20.9 kcal/mol | 44.7 °C
10 | GCTGATCGAAAGATAGC (((.(((....)))))) | -23.1 kcal/mol | 41.5 °C
11 | GACGGCCGAAAGGCGGTC (((.(((....))).))) | -25.1 kcal/mol | 67.9 °C
12 | GTCGTAGGAAACCACGAC (((((.(....).))))) | -31.8 kcal/mol | 49.1 °C
13 | GTGAACGAAAGTTATCAC ((((((....)))..))) | -13.2 kcal/mol | 31 °C
14 | GTCGCGGGAAACCACGAC ((((.((....)).)))) | -43.8 kcal/mol | 53.4 °C
15 | GATCAGCCCTCTGATC ((((((....)))))) | -35.3 kcal/mol | 50.1 °C
16 | GCAGACGAAAGTCGATGC ((((((....)))..))) | -17.6 kcal/mol | 45.4 °C
17 | GGATTCGAAAGAAAATCC ((((((....)))..))) | -21.4 kcal/mol | 29.9 °C
18 | GCATCGCGAAAGCACTGC (((..((....))..))) | -14.7 kcal/mol | 38.5 °C
19 | GCGTGAGGAAACTCATGC ((.((((....)))).)) | -35.8 kcal/mol | 53.4 °C

Row | Sequence | folding enthalpy [1] | Tm [2]
20 | GTATGCGAAAGCATTTAC ((((((....)))..))) | -8.67 kcal/mol | 30.6 °C
21 | GATTAACGAAAGTTATC (((.(((....)))))) | -13.2 kcal/mol | 31.3 °C
22 | GATCTGTTGGCAGATC ((((((....)))))) | -40.3 kcal/mol | 54.2 °C
23 | GATCTATTGTAGATC ((((((...)))))) | -22.8 kcal/mol | 41 °C
24 | GTGACTCGAAAGAGCCAC (((.(((....))).))) | -38.2 kcal/mol | 54.5 °C
25 | GCTAGTGGAAACGCTAGC (((((.(....).))))) | -40.4 kcal/mol | 52.3 °C
26 | GTGTCCTCGAAAGAGCAC (((..(((....)))))) | -14.5 kcal/mol | 36 °C
27 | GATCCTTGGAGGATC ((((((...)))))) | -42 kcal/mol | 50.4 °C
28 | CGACCGGAAACGGTGTCG ((((((....)))..))) | -14.8 kcal/mol | 43 °C
29 | GGACACGAAAGTGTCTCC ((((((....)))..))) | -9.39 kcal/mol | 53.8 °C
30 | GACAGAACGAAAGTTGTC (((..(((....)))))) | -28.2 kcal/mol | 36.8 °C
31 | GCGAAAGTTCGC ((((....)))) | -19.6 kcal/mol | 47.2 °C
32 | GGTCACGAAAGTGCAACC ((((((....)))..))) | -15.9 kcal/mol | 38.6 °C
33 | GCAGTCGGAAACGACCGC ((.((((....)))).)) | -27.3 kcal/mol | 52 °C
34 | GGTGATCCGAAAGGAACC (((..(((....)))))) | -18.7 kcal/mol | 33.2 °C
35 | GTCCCCCGAAAGGGTGAC (((.(((....))).))) | -28.1 kcal/mol | 52.5 °C
36 | GATGCAGAAATGCATC ((((((....)))))) | -36.7 kcal/mol | 58.7 °C
37 | GATCCGACGTCGGATC ((((((....)))))) | -52 kcal/mol | 59.9 °C
38 | GTTAAAACGAAAGTTAAC (((..(((....)))))) | -16.6 kcal/mol | 26.3 °C
